This passage reports inhibition, Activity and IC50 results from ChEMBL document CHEMBL4825754, “Antiviral evaluation of hydroxyethylamine analogs: Inhibitors of SARS-CoV-2 main protease (3CLpro), a virtual screening and simulation approach” (Bioorg Med Chem, 2021).

Series [1] concerns the target Replicase polyprotein 1ab (Severe acute respiratory syndrome coronavirus 2) (UniProt P0DTD1). Nature of the series: Inhibition of SARS-CoV-2 3CLpro using TVLQ-AMC probe as substrate at 50 uM preincubated with enzyme for 5 mins followed by substrate addition and measured after 3 hrs for every 15 mins for 1 hr by FRET assay. As to conditions: time 245.0 min. The essentials: (§1)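 3CLpro (0.4 µM final) preincubated 5 min at room temperature with compound in Tris-HCl pH 7.3, 1 mM EDTA. TVLQ-AMC added to 40 µM final. Fluorescence (ex 364/em 440 nm) read every 15 min for 1 h and at 3 h, in triplicate. Values normalized to the mean 3 h no-inhibitor control set as 100.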

The test system of series [2] is Vero C1008. Nature of the series: Cytotoxicity against African green monkey Vero E6 cells assessed as effect on nuclei count. Type of series: cell-based. As to conditions: chlorocebus sabaeus.
For series [3], the target named is Replicase polyprotein 1ab (Severe acute respiratory syndrome coronavirus 2) (UniProt P0DTD1). Nature of the series: Inhibition of SARS-CoV-2 3CLpro using TVLQ-AMC probe as substrate at 10 uM preincubated with enzyme for 5 mins followed by substrate addition and measured after 3 hrs for every 15 mins for 1 hr by FRET assay. As to conditions: time 245.0 min. The method, boiled down: as §1

Series [4] has as its system SARS-CoV-2. Nature of the series: Antiviral activity against SARS-CoV-2 infected in African green monkey Vero E6 cells assessed as inhibition of viral spread cells preincubated with compound for 1 hr followed by viral infection for 1 hr and later washed with PBS followed by re-incubated with compound for 48 hrs. Type of series: functional, organism-based, Severe acute respiratory syndrome coronavirus 2.

Series [5] concerns SARS-CoV-2. Nature of the series: Antiviral activity against SARS-CoV-2 infected in African green monkey Vero E6 cells assessed as inhibition of viral entry cells preincubated with compound for 1 hr followed by viral infection for 1 hr and later washed with PBS followed by re-incubated with compound for 24 hrs. Type of series: functional, organism-based, Severe acute respiratory syndrome coronavirus 2.

Series [6] deals with Vero C1008. Nature of the series: Cytotoxicity against African green monkey Vero E6 cells assessed as reduction in cell survival at 50 uM. Type of series: cell-based. As to conditions: chlorocebus sabaeus, vero c1008, 50 µM.
The mark [7] stands for this setting: Severe acute respiratory syndrome coronavirus 2, Vero C1008.

What is called inhibition is the change of the read-out against control, counted positive when it falls. One may read the IC50 as the point on the concentration scale where inhibition reaches its midpoint. As to `CC(C)(C)OC(=O)NC(Cc1ccccc1)C(=O)N[C@@H](Cc1ccccc1)[C@@H](O)CN1CCN(Cc2ccc(C(F)(F)F)cc2)CC1` (some centres undefined), the inhibition in series [1] turned out to be 12%; in series [3] it was 5%. Also, the Activity entry in the series on Vero C1008 [2] was “Non-Toxic”. Moreover, the IC50 with SARS-CoV-2 [4] (setting [7]) came to 12.5 µM.
Turning to IVERMECTIN [listing 1 of 2 here], the figures for the inhibition in series [1] and in series [3] were 90% and 85%, respectively.
Turning to IVERMECTIN [listing 2 of 2 here], the values for the IC50 in the series on SARS-CoV-2 [5] (vero e6) and in the series with SARS-CoV-2 [4] (vero e6) were 2.7 µM and 6.02 µM, respectively. In addition, the Activity entry in the series on Vero C1008 [6] was “Toxic”.
With `Cc1ccc2c(c1)C(=O)N([C@H](Cc1ccccc1)C(=O)N[C@@H](Cc1ccccc1)[C@@H](O)CN1CCN(C[C@H](O)[C@H](Cc3ccccc3)NC(=O)[C@@H](Cc3ccccc3)N3C(=O)c4ccc(C)cc4C3=O)CC1)C2=O`, the IC50 stood at 10.9 µM in the series with SARS-CoV-2 [5] (setting [7]) and 14.7 µM in the series on SARS-CoV-2 [4] (setting [7]). The inhibition turned out to be 12% in series [1] and 5% in series [3]. Also, in the series with Vero C1008 [2], the Activity result is “Non-Toxic”.
In the case of `CC(C)(C)OC(=O)N[C@@H](Cc1ccccc1)[C@@H](O)CN1CCC(N2CCCCC2)CC1`, the IC50 came to 6.33 µM in the series on SARS-CoV-2 [5] (setting [7]) and 10.1 µM in the series on SARS-CoV-2 [4] (setting [7]). Besides, the inhibition in series [1] came to 12%; in series [3], 5%. Moreover, the Activity result in the series on Vero C1008 [2] was “Non-Toxic”.
